The source made the active and inactive calls. The rule behind the calls is not given here.
Assays:
[1] = Inhibition of 5-HT2AR mRNA expression in zebra fish AB assessed as fold decrease in 2 delta delta CT level at 1 uM by RT-qPCR method relative to control; assay type: functional, Danio rerio
How it was run: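 Total RNA from zebrafish was extracted with Trizol and reverse-transcribed with MMLV. SYBR Green qPCR: 95 °C 2 min; 40 cycles of 95, 60 and 72 °C, 30 s each; then 72 °C for 5 min. 5-HT2AR was normalized to GAPDH by the 2^−ΔΔCT method; mean ± SD, n = 3.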

[2] = biological target: T1, Amine oxidase [flavin-containing] A (Homo sapiens, UniProt P21397); experiment: Inhibition of MAO-A (unknown origin) using p-tyramine as substrate preincubated for 15 mins followed by substrate addition and measured after 15 mins by Amplex red fluorescence based microplate reader assay
T1 sequence (P21397 whole entry): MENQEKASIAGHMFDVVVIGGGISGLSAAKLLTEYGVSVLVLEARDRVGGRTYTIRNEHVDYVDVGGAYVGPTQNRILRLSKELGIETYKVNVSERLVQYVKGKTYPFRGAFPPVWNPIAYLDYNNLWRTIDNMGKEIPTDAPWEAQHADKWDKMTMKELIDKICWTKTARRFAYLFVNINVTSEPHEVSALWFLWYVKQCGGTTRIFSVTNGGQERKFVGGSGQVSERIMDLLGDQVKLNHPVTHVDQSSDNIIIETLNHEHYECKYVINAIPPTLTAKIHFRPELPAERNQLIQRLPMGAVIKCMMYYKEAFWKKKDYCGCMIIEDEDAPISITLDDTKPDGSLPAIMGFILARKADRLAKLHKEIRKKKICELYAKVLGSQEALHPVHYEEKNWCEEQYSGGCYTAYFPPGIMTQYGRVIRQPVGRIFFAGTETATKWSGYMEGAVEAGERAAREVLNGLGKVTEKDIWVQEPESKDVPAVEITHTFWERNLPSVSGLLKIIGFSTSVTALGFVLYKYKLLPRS

[3] = biological target: T2, Amine oxidase [flavin-containing] B (Homo sapiens, UniProt P27338); experiment: Inhibition of MAO-B (unknown origin) using p-tyramine as substrate preincubated for 15 mins followed by substrate addition and measured after 15 mins by Amplex red fluorescence based microplate reader assay
T2 sequence (P27338 whole entry): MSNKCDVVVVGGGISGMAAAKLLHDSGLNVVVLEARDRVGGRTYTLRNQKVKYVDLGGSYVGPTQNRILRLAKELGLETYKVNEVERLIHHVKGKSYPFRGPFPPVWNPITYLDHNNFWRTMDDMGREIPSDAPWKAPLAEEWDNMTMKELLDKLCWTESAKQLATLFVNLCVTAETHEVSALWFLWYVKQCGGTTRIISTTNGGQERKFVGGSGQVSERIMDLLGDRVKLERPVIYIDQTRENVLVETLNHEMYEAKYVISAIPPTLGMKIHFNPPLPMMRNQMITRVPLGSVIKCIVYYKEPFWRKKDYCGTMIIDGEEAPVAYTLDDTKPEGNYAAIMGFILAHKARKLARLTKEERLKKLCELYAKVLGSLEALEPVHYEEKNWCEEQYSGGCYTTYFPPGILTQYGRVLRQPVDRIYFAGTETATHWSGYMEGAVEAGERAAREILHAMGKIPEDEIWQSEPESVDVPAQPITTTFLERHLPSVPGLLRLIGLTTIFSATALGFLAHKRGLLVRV

[4] = organism: Homo sapiens; experiment: Selectivity index, ratio of IC50 for inhibition of MAO-B (unknown origin) to IC50 for inhibition of MAO-A (unknown origin)
How it was run: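 Amplex Red coupled assay. Test sample was preincubated with MAO-A or MAO-B at 37 °C for 15 min. p-Tyramine substrate working solution was added, with HRP converting the H2O2 formed to resorufin, for a further 15 min at 37 °C. Fluorescence read at Ex 545/Em 590 nm. […] SI = MAO-B IC50 / MAO-A IC50.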

[5] = Cytotoxicity against human L02 cells assessed as reduction in cell growth measured after 48 hrs by MTT assay; assay type: toxicity, cell-based
How it was run: (§1)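 MTT assay: PC12, SH-SY5Y or L02 cells at 5.0 × 10^3 per well were grown for 24 h, treated with compound dilutions from 10 mM DMSO stocks, and cultured 48 h. MTT was then added for 4 h at 37 °C, formazan dissolved in DMSO, and absorbance read at 570 nm. Viability is relative to blank control; IC50 from three repeats. Media contained 10% FBS.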

[6] = Cytotoxicity against human SH-SY5Y cells assessed as reduction in cell growth measured after 48 hrs by MTT assay; assay type: toxicity, cell-based; how it was run: as §1
[7] = Cytotoxicity against rat PC-12 cells assessed as reduction in cell growth measured after 48 hrs by MTT assay; assay type: toxicity, cell-based; how it was run: as §1
[8] = system: Mus musculus; experiment: Antidepressant activity in reserpine-induced mouse assessed as downregulation of 5-HT2AR expression at 20 mg/kg pretreated with reserpine for 3 days followed by compound addition on day 4 to 10 by Western blot analysis; assay type: functional, organism-based; settings: time 6.0 day
How it was run: (§2)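 ICR mice given reserpine 1 mg/kg i.p. for 3 consecutive days, then treated daily on days 4–10 (saline 10 mL/kg as vehicle control). Whole-brain protein quantified by BCA, diluted to 3 mg/mL, 10 μL run on 4–20% SDS-PAGE, transferred, blocked, primary antibody 4 °C overnight, secondary 1 h room temperature. Relative 5-HT1AR and 5-HT2AR levels, mean ± SD, n = 3.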

[9] = system: Mus musculus; experiment: Antidepressant activity in reserpine-induced mouse assessed as increase in 5-HT1AR expression at 20 mg/kg pretreated with reserpine for 3 days followed by compound addition on day 4 to 10 by Western blot analysis; assay type: functional, organism-based; settings: time 6.0 day; how it was run: as §2

Compound	fold change (FC) [1]	IC50 [2]	IC50 [3]	Ratio IC50 [4]	IC50 at 48 h [5]	IC50 at 48 h [6]	IC50 at 48 h [7]	Activity [8]	Activity [9]
O=C1c2ccccc2-c2nccc3cc(OCCCCN4CCN(c5ccccc5F)CC4)cc1c23	0.048	0.008 µM	1.49 µM	186	> 100 µM	> 10 µM	> 10 µM		
O=C1c2ccccc2-c2nccc3cc(OCCCN4CCN(c5cccc(Cl)c5Cl)CC4)cc1c23	0.055	0.011 µM	1.53 µM	139	> 100 µM	> 10 µM	> 10 µM		
COc1ccccc1N1CCN(CCCCOc2cc3c4c(nccc4c2)-c2ccccc2C3=O)CC1	0.685	0.091 µM	4.28 µM	47	> 100 µM	> 10 µM	> 10 µM		
O=C1c2ccccc2-c2nccc3cc(OCCCCN4CCN(c5cccc(Cl)c5Cl)CC4)cc1c23	0.578	0.072 µM	2.16 µM	30	> 100 µM	> 10 µM	> 10 µM		
O=C1c2ccccc2-c2nccc3cc(OCCCN4CCN(c5ccccc5Cl)CC4)cc1c23	1.886	0.361 µM	15.1 µM	41.9	> 100 µM	> 10 µM	> 10 µM		
CNCCC(Oc1ccc(C(F)(F)F)cc1)c1ccccc1 (centres undefined)								Active	Active
COc1ccccc1N1CCN(CCCOc2cc3c4c(nccc4c2)-c2ccccc2C3=O)CC1	0.2	0.054 µM	3.26 µM	60.4	> 100 µM	> 10 µM	> 10 µM		
O=C1c2ccccc2-c2nccc3cc(OCCCN4CCN(c5ccccc5)CC4)cc1c23	0.069	0.009 µM	0.85 µM	94.4	> 100 µM	> 10 µM	> 10 µM		
O=C1c2ccccc2-c2nccc3cc(OCCCCN4CCN(c5ccccc5)CC4)cc1c23	1.341	0.049 µM	3.42 µM	69.8	> 100 µM	> 10 µM	> 10 µM		
O=C1c2ccccc2-c2nccc3cc(O)cc1c23	2.675	1.26 µM	23.5 µM	18.6					
O=C1c2ccccc2-c2nccc3cc(OCCCCCN4CCN(c5cccc(Cl)c5Cl)CC4)cc1c23	0.049	0.006 µM	0.89 µM	148	> 100 µM	> 10 µM	> 10 µM		
O=C1c2ccccc2-c2nccc3cc(OCCCCN4CCN(c5ccccc5Cl)CC4)cc1c23	2.575	0.503 µM	12.7 µM	25.3	> 100 µM	> 10 µM	> 10 µM		
O=C1c2ccccc2-c2nccc3cc(OCCCN4CCN(c5ccccc5F)CC4)cc1c23	0.038	0.005 µM	1.01 µM	202	> 100 µM	> 10 µM	> 10 µM		
O=C1c2ccccc2-c2nccc3cc(OCCCCCN4CCN(c5ccccc5)CC4)cc1c23	0.06	0.009 µM	1.46 µM	162	> 100 µM	> 10 µM	> 10 µM		
COc1ccccc1N1CCN(CCCCCOc2cc3c4c(nccc4c2)-c2ccccc2C3=O)CC1	0.142	0.014 µM	1.38 µM	98.6	> 100 µM	> 10 µM	> 10 µM		
O=C1c2ccccc2-c2nccc3cc(OCCCCCN4CCN(c5ccccc5Cl)CC4)cc1c23	1.804	0.086 µM	4.19 µM	48.7	> 100 µM	> 10 µM	> 10 µM		
